Compound activity as filed in PubChem.
Compounds with a hit are over-represented: about 1.7% of the library has one in this group of screens.
HNF4A DNA FP = change in binding of human HNF4 alpha to DNA; AID 1224865; HNF4a-FITC DNA binding, fluorescence polarization, 1 h; activity change, % at 10 µM; actives 0.3% (n = 360,000); P41235; in the data active = activity change above about 30%, passing the limit was not always enough
TPT1 inhibitor = C. albicans TPT1 enzyme inhibition | recombinant caTPT1, FP RNA substrate dephosphorylation | inhibition, % at 5 µM | actives 0.81% (n = 300,000) | AID 1962;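 active = inhibition above the mean of all tested compounds plus 3 SD, set per screening campaign, cut at about 24% in these data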;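 note: plate controls were DMSO alone for no effect and ferristatin control at 100 nM for full effect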
IDE act = activators of human insulin-degrading enzyme in cells | P14735 | HEK cells, FAbeta-B cleavage, fluorescence polarization; 0% vehicle, 100% cell-free pure enzyme wells | activation, % at 5.96 µM | actives 0.073% (n = 340,000);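 active = activation above the mean of all tested compounds plus 3 SD, set per screening campaign, cut at about 17% in these data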
Target sequence (P14735 whole entry, looked up): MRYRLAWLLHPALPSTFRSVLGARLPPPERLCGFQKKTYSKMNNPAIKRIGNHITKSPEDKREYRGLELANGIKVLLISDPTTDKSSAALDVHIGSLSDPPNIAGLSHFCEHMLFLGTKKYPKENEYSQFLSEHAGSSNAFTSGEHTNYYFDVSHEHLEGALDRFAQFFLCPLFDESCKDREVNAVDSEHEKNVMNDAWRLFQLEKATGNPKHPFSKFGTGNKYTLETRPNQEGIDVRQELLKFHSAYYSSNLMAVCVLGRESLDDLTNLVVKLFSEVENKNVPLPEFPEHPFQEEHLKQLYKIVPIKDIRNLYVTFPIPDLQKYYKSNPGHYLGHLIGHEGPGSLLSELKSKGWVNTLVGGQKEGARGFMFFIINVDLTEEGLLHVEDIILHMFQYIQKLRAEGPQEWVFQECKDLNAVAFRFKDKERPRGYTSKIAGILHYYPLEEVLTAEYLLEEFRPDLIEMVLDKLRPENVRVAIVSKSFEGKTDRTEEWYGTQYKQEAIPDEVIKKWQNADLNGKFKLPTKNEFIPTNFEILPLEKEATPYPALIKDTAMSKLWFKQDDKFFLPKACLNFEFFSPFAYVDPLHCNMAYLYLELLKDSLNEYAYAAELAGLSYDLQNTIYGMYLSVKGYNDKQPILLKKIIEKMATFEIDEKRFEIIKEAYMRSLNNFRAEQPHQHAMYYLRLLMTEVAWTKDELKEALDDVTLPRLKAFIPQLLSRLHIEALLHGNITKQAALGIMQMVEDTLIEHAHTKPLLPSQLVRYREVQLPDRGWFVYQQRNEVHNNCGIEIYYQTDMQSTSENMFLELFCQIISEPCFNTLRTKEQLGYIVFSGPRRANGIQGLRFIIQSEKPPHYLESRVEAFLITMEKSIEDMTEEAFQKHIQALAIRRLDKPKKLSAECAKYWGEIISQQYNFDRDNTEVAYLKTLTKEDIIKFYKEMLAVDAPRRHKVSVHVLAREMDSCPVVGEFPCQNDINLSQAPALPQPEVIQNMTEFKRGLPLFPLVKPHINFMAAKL
Rpn11 inh = blocks the human proteasome subunit Rpn11. O00487. human 26S proteasome, Ub4-pepOG fluorescence polarization; 20S core pre-blocked with epoxomicin. calls only at 20 µM. actives 0.59% (n = 360,000). AID 588493;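 active = inhibition at 20 µM, scaled to each plate's controls, above about 33%, limit read from the data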
CSN deneddyl inh = inhibitors of human CSN-mediated cullin deneddylation. actives 0.38% (n = 360,000). inhibition, % at 12.5 µM. Purified CSN, SCF-Nedd8-OG deneddylation, fluorescence polarization. Q92905;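 active = pattern-corrected inhibition above about 35%, with an unprinted fluorescence ratio check between 0.5 and 1.5, limit read from the data, passing the limit was not always enough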;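 note: 0% = enzyme with substrate and 100% = substrate without enzyme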
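Detection – fluorescence polarization · System – HEK293T-derived human Csn5 enzyme · Controls – substrate-only high control, full reaction low control · Timing – 90 min, room temperature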
IDE inh = inhibitors of human insulin-degrading enzyme in cells; HEK cells, FAbetaB cleavage, fluorescence polarization; inhibition, % at 5.59 µM; actives 0.41% (n = 320,000);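 active = percent inhibition above the average of all tested compounds plus 3 SD, set per screening campaign, cut at about 16% in these data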;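 note: IDE supplied by intact live HEK cells; FP after avidin binding of uncleaved biotin substrate so inhibition keeps polarization high; 0% = DMSO wells and 100% = 60 µM reference IDE inhibitor Ii1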
caTPT1 confirm = confirmation of Candida albicans TPT1 inhibitors. shares compounds with TPT1 inhibitor. recombinant caTPT1, fluorescence polarization, RNase T1 coupled. inhibition, % at 5 µM. actives 74% (n = 2,400). AID 2149;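 active = inhibition above the primary screen limit, the mean inhibition of all tested compounds plus 3 SD, cut at about 25% in these data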
RNase T1 inh = RNase T1 inhibition in TPT1 counter-screen | AID 2153 | actives 83% (n = 2,400) | RNase T1 cleavage, fluorescence polarization, 1536-well | inhibition, % at 5 µM | shares compounds with TPT1 inhibitor;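 active = inhibition above the solvent-only control well mean plus 3 SD, limit set per screening run, cut at about 23% in these data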;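 note: plate controls were DMSO wells with enzyme for no effect and wells without RNase T1 for full effect; inhibitors block cleavage so intact labeled substrate keeps polarization high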
The depositor's hits bear a star; i = inactive; · = no result given.

SMILES | HNF4A DNA FP | TPT1 inhibitor | IDE act | Rpn11 inh | CSN deneddyl inh | IDE inh | caTPT1 confirm | RNase T1 inh
COc1nc(N)c(S(=O)(=O)c2ccc(C)cc2)cc1C#N | 16 | 29* | 0 | i | 9 | 0 | 21 | 29*
Cc1oc(-c2cccc(F)c2)nc1CN1CCCCC1CCn1cccn1 (configuration not stated) | 1 | 0 | 0 | i | 1 | -3 | · | ·
COc1ccc(OC)c(/C=N\NC(=O)c2ccc(-c3ccccc3)cc2)c1 | -2 | · | -14 | i | 2 | · | · | ·
Cc1ccc(-n2cc(S(=O)(=O)c3ccc(C)cc3)[nH]c2=O)cc1 | -5 | 1 | 2 | i | 1 | -5 | · | ·
COC(=O)c1cc(NC(=O)c2cccc(C(F)(F)F)c2)c(=O)oc1C | 2 | 5 | -4 | i | -12 | -3 | · | ·
O=C(OCCCOC(=O)c1cc[n+]([O-])cc1)c1cc[n+]([O-])cc1 | 0 | -3 | 3 | i | 4 | 0 | · | ·
Cc1nnc(SCc2nc3sc(C(=O)O)c(C)c3c(=O)[nH]2)s1 | -4 | 1 | 0 | i | 7 | -4 | · | ·
Cc1ccc(N2C(=NC(=O)c3ccccc3)SC3CS(=O)(=O)CC32)cc1 (configuration not stated) | -4 | 2 | 4 | i | 3 | -6 | · | ·
CCOc1cc(/C=C/C(=O)c2ccc3c(c2)OCCO3)ccc1OCC(=O)N(C)C | 2 | 0 | 0 | i | 5 | 4 | · | ·
O=c1cc(O)c2sc(Nc3ccc(F)cc3)nc2[nH]1 | 5 | 35* | -4 | i | 3 | 0 | 20 | 29*
COc1cc(OC)c(OC)cc1/C=C/C(=O)c1ccc(NS(=O)(=O)c2ccc(C)cc2)cc1 | 35 | 78* | -12 | · | 32 | 13 | 86* | 95*
CS(=O)(=O)/C(C#N)=C\c1cnc(S(=O)(=O)c2ccccc2)s1 | · | 35* | · | · | · | 7 | 6 | 12
O=C1CN(CC(=O)Nc2cccc(Cl)c2Cl)c2ccccc2N1 | 35* | 34* | 5 | · | 0 | -2 | 16 | 24*
COC(=O)c1cc(NC(=O)c2cccc(Cl)c2)c(=O)oc1/C=C/Nc1cc(C)cc(C)c1 | · | 194* | · | · | · | 16 | 166* | 155*
c1cc(-c2cnc3cccnn23)c2cccnc2c1 | -4 | · | · | i | 5 | · | · | ·
CCN(CC)S(=O)(=O)c1cccc(NC(=O)COC(=O)CCc2nc3ccccc3s2)c1 | -3 | 128* | 1 | i | -1 | 0 | 6 | 13
CCCOc1ccc(/C=C2\SC(=S)N(CC3CCCO3)C2=O)cc1 (configuration not stated) | -1 | 3 | 4 | i | -7 | 0 | · | ·
CNc1ccc(Br)cc(C(=O)/C=C/c2ccc(OC)cc2OC)c1=O | -7 | 54* | 1 | i | 29 | 5 | 76* | 84*
CCOC(=O)c1ccc(NCn2c(=O)oc3ccccc32)cc1 | 22 | 31* | -1 | · | 28 | 1 | 44* | 57*
N#C/C(=C\c1coc2ccc(O)cc2c1=O)C(=O)Nc1nc2ccccc2s1 | 78 | 28* | -19 | · | -79 | 16 | 93* | 90*
Cc1ccc(N2C(=O)CSCC2=O)cc1 | 1 | 1 | 3 | i | 4 | 3 | · | ·
CCOC(=O)C1=C(c2ccccc2)NC(SCC(N)=O)=C(C#N)C1c1cccnc1 (configuration not stated) | -6 | -1 | -1 | i | 4 | 2 | · | ·
CCOc1cc(/C=C2\C(=O)N(c3nc(-c4ccc(Br)cc4)cs3)N=C2c2ccccc2)ccc1O | -12 | 41* | -3 | i | 4 | -3 | 100* | 104*
COc1cccc(-c2nn(-c3ccc(C)cc3)cc2C(=O)NCC(c2cccs2)N2CCOCC2)c1 (configuration not stated) | 5 | 3 | 5 | i | 0 | 5 | · | ·
